Test results from ChEMBL document CHEMBL1833822, “Efficient synthesis of apricoxib, CS-706, a selective cyclooxygenase-2 inhibitor, and evaluation of inhibition of prostaglandin E2 production in inflammatory breast cancer cells” (2011).

Experiments:
Assay type in all cases: functional
[1] = Inhibition of sodium arachidonate-induced PGE2 production in human SUM190 cells assessed as PGE2 level per 1000 cells at 0.1 uM preincubated for 2 hrs before sodium arachidonate challenge measured after 2 hrs by competitive EIA (reference value: 6.43 +/- 1.87 pg/mL)
How it was run: (§1)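 Cells seeded in triplicate, grown at 37°C, 5% CO2 to 80% confluence, washed with PBS, then given fresh medium with inhibitor (0.1, 1, 10 μM) or DMSO vehicle. After 2 h preincubation at 37°C, sodium arachidonate was added to 10 μM final for 2 h more. Supernatant PGE2 was measured by competitive EIA and normalized to trypsinized cell count (pg/mL/1000 cells). Three runs, mean ± SD.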

[2] = Inhibition of sodium arachidonate-induced PGE2 production in human SUM190 cells assessed as PGE2 level per 1000 cells at 10 uM preincubated for 2 hrs before sodium arachidonate challenge measured after 2 hrs by competitive EIA (reference value: 6.43 +/- 1.87 pg/mL); how it was run: as §1
[3] = Inhibition of sodium arachidonate-induced PGE2 production in human SUM190 cells assessed as PGE2 level per 1000 cells at 1 uM preincubated for 2 hrs before sodium arachidonate challenge measured after 2 hrs by competitive EIA (reference value: 6.43 +/- 1.87 pg/mL); how it was run: as §1
SUM149PT [4] = test: Inhibition of sodium arachidonate-induced PGE2 production in human SUM149 cells assessed as PGE2 level per 1000 cells at 10 uM preincubated for 2 hrs before sodium arachidonate challenge measured after 2 hrs by competitive EIA (reference value: 3.15 +/- 0.19 pg/mL); how it was run: as §1
SUM149PT [5] = test: Inhibition of sodium arachidonate-induced PGE2 production in human SUM149 cells assessed as PGE2 level per 1000 cells at 0.1 uM preincubated for 2 hrs before sodium arachidonate challenge measured after 2 hrs by competitive EIA (reference value: 3.15 +/- 0.19 pg/mL); how it was run: as §1
SUM149PT [6] = test: Inhibition of sodium arachidonate-induced PGE2 production in human SUM149 cells assessed as PGE2 level per 1000 cells at 1 uM preincubated for 2 hrs before sodium arachidonate challenge measured after 2 hrs by competitive EIA (reference value: 3.15 +/- 0.19 pg/mL); how it was run: as §1
SUM149PT [7] = test: Inhibition of sodium arachidonate-induced PGE2 production in human SUM149 cells at 10 uM preincubated for 2 hrs before sodium arachidonate challenge measured after 2 hrs by competitive EIA; how it was run: as §1
SUM149PT [8] = test: Inhibition of sodium arachidonate-induced PGE2 production in human SUM149 cells at 100 nM preincubated for 2 hrs before sodium arachidonate challenge measured after 2 hrs by competitive EIA; how it was run: as §1
SUM149PT [9] = test: Inhibition of sodium arachidonate-induced PGE2 production in human SUM149 cells at 1 uM preincubated for 2 hrs before sodium arachidonate challenge measured after 2 hrs by competitive EIA; how it was run: as §1

SMILES	Activity [1]	Activity [2]	Activity [3]	Activity (SUM149PT [4])	Activity (SUM149PT [5])	Activity (SUM149PT [6])	inhibition at 10 µM (SUM149PT [7])	inhibition at 0.1 µM (SUM149PT [8])	inhibition at 1 µM (SUM149PT [9])
Cc1ccc(-c2cc(C(F)(F)F)nn2-c2ccc(S(N)(=O)=O)cc2)cc1 [CELECOXIB]	2.87 pg/mL	0.18 pg/mL	0.81 pg/mL	0.13 pg/mL	1.19 pg/mL	0.43 pg/mL	–	–	–
CCOc1ccc(-c2cc(C)cn2-c2ccc(S(N)(=O)=O)cc2)cc1 [APRICOXIB]	2.1 pg/mL	0.22 pg/mL	0.5 pg/mL	0.11 pg/mL	0.97 pg/mL	0.28 pg/mL	97%	70%	91%
